Assay results from ChEMBL document CHEMBL4513216, “Probing the Open Global Health Chemical Diversity Library for Multistage-Active Starting Points for Next-Generation Antimalarials” (ACS Infect Dis, 2020).

assay: Toxicity liver stage against HepG2, at 10uM; assay type: cell-based; design: test concentration 10 uM, cell line HepG2-A16-CD81EGFP; settings: human, HepG2-A16-CD81EGFP cells; read-out: INHIBITION
Summary of the method: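 Uninfected HepG2-A16-CD81EGFP cells, 3 × 10^3 per well, 1536-well, plated on prespotted compound at 10 μM final, parasite-free screening media added to match infected plates; puromycin 10 μM positive, DMSO 0.5% negative; run in parallel with 48 h PbLuc assay at 37 °C, 5% CO2; viability by CellTiter-Glo luminescence, normalized to controls.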

| Compound | cytotoxicity at 10 µM |
| --- | --- |
| CN(CC(=O)NC(Cc1ccsc1)c1cccnc1)Cc1cccnc1 (configuration not stated) | -4.04% |
| CC(=O)N(Cc1noc(C)n1)C1CCN(CC2CCCC2)C1 (configuration not stated) | -12.3% |
| O=C(COCC1CC1)N1CCCC(n2ccnc2)C1 (configuration not stated) | 0.0481% |
| Cc1ccccc1C1CCCN1C(=O)CN1CC2(CCNCC2)OC1=O (configuration not stated) | -11.1% |
| CC(=O)NCCNC(=O)NCCc1c(C)cc(C)cc1C | 6.02% |
| Cc1ccc(NCCCNC(=O)C2CC3(CCNCC3)CN2C)nc1 (configuration not stated) | 6.07% |
| O=C(NCCNc1ncccn1)N1CCCC1 | -12.8% |
| CCS(=O)(=O)N1CCCc2ccc(NC(=O)Cc3ccc(F)cc3)cc21 | 18.6% |
| Cc1nnc(SC2CCc3ccccc3NC2=O)n1C (configuration not stated) | -1.31% |
| CC(=O)NCc1ccc(C(=O)N2CCCC2c2cnn(C)c2)o1 (configuration not stated) | -8.67% |
| CN(CCSc1nncn1C(C)(C)C)c1ccccc1 | 24% |
| Cc1ccsc1[C@@H]1CCN(C(=O)CCC(=O)c2ccccc2)C[C@H]1O | 3.52% |
| O=C(NC1CCS(=O)(=O)C1)c1ccc(-c2ccc(F)cc2)s1 (configuration not stated) | -2.32% |
| NC(=O)C1CCN(CC(=O)NCCc2c(F)cccc2F)CC1 | -7.14% |
| CCSCCn1cc(-c2ncc[nH]2)nn1 | -41.4% |
| Cn1cnnc1S(=O)(=O)Cc1cc(Cl)c2c(c1)OCCO2 | -44.7% |
| CCN1C(=O)CCC12CCC(NC(=O)c1cnccn1)CC2 (configuration not stated) | -2.42% |
| CC1CCCN(CCCNC(=O)c2cn(C)nc2-c2cccnc2)C1 (configuration not stated) | -3.24% |
| Cc1nn(C)cc1S(=O)(=O)NCC(c1ccccc1Cl)N1CCCC1 (configuration not stated) | -1.29% |
| OCC(O)CSCc1ccc(F)cc1Cl (configuration not stated) | -138% |
| CN(C)Cc1ccc(C(N)=O)cc1NC(=O)c1cccc(C#N)c1 | 1.12% |
| COC(=O)CCC(=O)N(C/C=C/c1ccccc1)CCO | 3.28% |
| CC(C)n1[nH]c(=O)c2c1NC(=O)CSC2c1cccc(OCC(N)=O)c1 (configuration not stated) | 8.46% |

| Compound | cytotoxicity at 10 µM |
| --- | --- |
| CC(C)(CN1CCOCC1)CN1CCC(Cc2cccc(CO)c2)C1 (configuration not stated) | -7.73% |
| CCOc1ccc(C(=O)N2CCN(c3nccn3C)CC2)cc1 | 5.89% |
| COc1ccc(C(=O)N2CCOC3(CNCCOC3)C2)c(OC)n1 (configuration not stated) | -8.2% |
| CN1CC2(CCC(C(=O)N3CCOCC3)CC2)Oc2ccccc2C1=O (configuration not stated) | 5.91% |
| Cc1ccc(OCCN(C)C(=O)NC(C)c2nncn2C)cc1 (configuration not stated) | -9.77% |
| COc1ccc(S(=O)(=O)NC2(CC(N)=O)CCC2)cc1 | 11.7% |
| c1coc(-c2noc(CN3CC(n4cccn4)C3)n2)c1 | 2.96% |
| CC(NC(=O)Cc1cccs1)c1nnc2n1CCCCC2 (configuration not stated) | -15.5% |
| Nc1nccc(C2CCN(CC3CC3)C2)n1 (configuration not stated) | 8.54% |
| Cc1cc(C(=O)CN2CCN(c3ncccn3)CC2)c(C)n1C(C)C | 9.71% |
| CC(C)c1nccn1C(C)C(=O)N1CCN(c2cnccn2)CC1 (configuration not stated) | -12.5% |
| CNCC[C@H]1CC(C)(C)Oc2ccc(OC)cc21 | 0.942% |
| CN(C)CCN1CCO[C@@H]2CN(C(=O)c3cccs3)CC[C@@H]2C1 | 1.34% |
| Cc1cnc2c(c1NCc1ccc(F)cc1)c(=O)n(C)c(=O)n2C | -7.36% |
| CC(C)c1noc(C(C)N2CCN(Cc3cccnc3)CC2)n1 (configuration not stated) | -5.44% |
| CCOC1CCC2(CCN(C(=O)c3csnn3)CC2)c2ccccc21 (configuration not stated) | -1.58% |
| Cc1nn(-c2ncnc3[nH]cnc23)c2c1C(C(C)C)CC(=O)N2 (configuration not stated) | 10.8% |
| CN(C)S(=O)(=O)N1CCC(Oc2cnccn2)CC1 | 1.65% |
| COCCN1CCC(CNC(=O)C2(c3cc(C)cc(C)c3)CC2)CC1 | -7.94% |
| CC(C)(C)c1cc(NC(=O)CN2CCCC2Cn2cccn2)on1 (configuration not stated) | -15.3% |
| CN(C)C(=O)N[C@@H]1CN(C2CCOCC2)[C@@H]2CCCO[C@@H]21 | -4.08% |
| Cc1nc(CN(C)C2CCN(CCn3cc(C#N)cn3)C2)no1 (configuration not stated) | -3.82% |
| Fc1cccc(-n2cc(CN3CCCCC3CCn3ccnc3)cn2)c1 (configuration not stated) | -8.55% |

| Compound | cytotoxicity at 10 µM |
| --- | --- |
| CSc1nc2ccsc2c(=O)n1CC(=O)NC1CCCC1 | 0.297% |
| CC(C)(C)c1cnc(CN2CCCC2Cn2cccn2)o1 (configuration not stated) | -9.6% |
| Cc1cc(C)c2cc(CNCc3ccco3)c3nn(C)c(=O)n3c2c1 | -13.6% |
| Cn1cc(C2CCCN2C(=O)c2cnc(-c3ncccn3)s2)cn1 (configuration not stated) | 18.8% |
| CC(C)COCC(NC(=O)c1cccnc1)c1ccco1 (configuration not stated) | -12.1% |
| CCc1ccc(NC(C(N)=O)c2ccc(F)cc2)cc1 (configuration not stated) | 2.27% |
| Cc1nccc(CNC(=O)Nc2cc(C(F)(F)F)c[nH]c2=O)n1 | -1.16% |
| Cc1ccc(-c2c(-c3ccccc3)ncn2CCCN2CCOCC2)o1 | 6.23% |
| COc1ccc(OC2CCN(C(=O)CCc3nc(Cl)n[nH]3)CC2)cc1 | 4.47% |
| COc1ccc(CC(=O)NCCNS(=O)(=O)c2ccc(C)cc2)cc1 | -143% |
| CCN(CC1CN(Cc2nccn2CC)CCO1)c1cccnn1 (configuration not stated) | -0.31% |
| NC(=O)c1ccc(CN2C(=O)C3(CCNCC3)Nc3ccccc32)cc1 | -6.38% |
| Cc1cccc(C(C)(C)NC(=O)CCS(C)(=O)=O)c1 | 2.41% |
| Cc1ccccc1C(=O)Nc1cnn(CCN2CCOCC2)c1 | -11.7% |
| CN(C(=O)COc1ccc(-c2noc(C3CCCO3)n2)cc1)C1CC1 (configuration not stated) | -6.79% |
| CCc1ccc(C(=O)NCCCC2(C3OCCO3)CCOCC2)cc1 | 15.6% |
| Cc1cccc(CN2C[C@@H]3CC[C@H]2CN(Cc2[nH]cnc2C)C3)n1 | -3.43% |
| CCCN1CCCN(c2ncccc2C(=O)N2CCCCC2)CC1 | 0.503% |
| COC(=O)N1CCCC(C(=O)N2CCCCC2)C1 (configuration not stated) | -8.58% |
| CC(C)NC(=O)NCc1ccnc(N(C)C)n1 | -3.63% |
| C=C(C)COCCNC(=O)N1CCc2c(cccc2OC)C1 | 3.55% |
| CS(=O)(=O)CC1CCCN(c2ncnc3c2Cc2ccccc2OC3)C1 (configuration not stated) | -7.41% |
| O=C(CCCc1nc(-c2ccccc2)no1)N1CCN(CCO)CC1 | -3.54% |

| Compound | cytotoxicity at 10 µM |
| --- | --- |
| CC(C)c1noc(CCC(=O)NC2CCS(=O)(=O)C2)n1 (configuration not stated) | -15.6% |
| Cc1ncc(C)c(N2CCC(CCc3ccccc3)(C(=O)O)CC2)n1 | 3.49% |
| Cc1cnn(C2CCCN(C(=O)c3cc(-c4ccccc4C)n[nH]3)C2)c1 (configuration not stated) | -9.66% |
| Nc1ccc(CC2CCCN(Cc3c[nH]cn3)C2)nn1 (configuration not stated) | -0.701% |
| CN(C)CC1(O)CCN(Cc2cnc3c(-c4ccccc4)cnn3c2)C1 (configuration not stated) | -6.16% |
| CN(CCNC(=O)c1cnc(-c2ccccc2)nc1)S(C)(=O)=O | 4.3% |
| Cn1nc(C2CCCN(C(=O)Cc3ccsc3)C2)c2nccnc21 (configuration not stated) | 4.68% |
| CC(=O)N1CCCN(C(=O)c2ccc(Sc3ccccn3)cc2)CC1 | 10.9% |
| CC(C)(C)c1ncc2c(n1)CN(C(=O)c1ccc(-n3cnnn3)cc1)C2 | -1.98% |
| Cn1cc(CN2Cc3cn(C)nc3C(COCC3CC3)C2)cn1 (configuration not stated) | -69.8% |
| COCCN1CCO[C@H]2CN(C(=O)c3cccs3)C[C@H]21 | 2.1% |
| COc1c(C2CCCN2C(=O)c2cccc(C(N)=O)c2)c(C)nn1C (configuration not stated) | 0.192% |
| Cc1cnn(CC2CCCN2C(=O)Cc2c(C)noc2Cl)c1 (configuration not stated) | 0.471% |
| CC(C)c1nsc(NC2CCOC3(CCCC3)C2)n1 (configuration not stated) | 8.83% |
| CCc1nc(C2CCCN2Cc2nccn2Cc2ccccc2)no1 (configuration not stated) | 0.89% |
| OCCOCc1nnn2c1CN(c1ncccn1)CCC2 | -10.5% |
| CCOc1cccc(CNC(C)c2ccc(-n3ccnc3)cc2)c1O (configuration not stated) | -38.3% |
| Cc1cc(N(C)C)nc(N2CC(n3cccn3)C2)n1 | -3.24% |
| CC(C)Oc1cc(N2CC[C@@H](N3CCOCC3)[C@H](O)C2)nc(N)n1 | -2.32% |
| Cc1nccn1CCC1CCCCN1Cc1ccc(N(C)C)nc1 (configuration not stated) | 21.3% |
| CNC(=O)C(C)NC(=O)c1cc(COc2ccc(OC)cc2Cl)[nH]n1 (configuration not stated) | 5.27% |
| Cc1ccc(N2CCC(C3CCN(CC(C)C)CC3)C2)nn1 (configuration not stated) | -6.81% |
| Nc1nc(CCC(=O)N2C[C@H](c3ccccc3)[C@@H](N)C2)cs1 | 4.49% |

| Compound | cytotoxicity at 10 µM |
| --- | --- |
| COc1ccccc1CCc1nc(CC2CCN(C)CC2)no1 | 7.71% |
| CC(C)C1CN(C(=O)c2ccccc2)CCS1 (configuration not stated) | 1.62% |
| Cn1c(N2CCOCC2)nc2cc(C(=O)NCc3cccnc3)ccc21 | 0.678% |
| CCN(CC)C(=O)CCCNC(=O)c1csc(NC2CC2)n1 | 8.67% |
| CCCS(=O)(=O)N1CCC2(CC1)CN(CC1CCOC1)c1ccccc12 (configuration not stated) | -101% |
| CN(Cc1ccc([S+](C)[O-])cc1)c1cncc(Cl)n1 (configuration not stated) | -10.6% |
| COc1ncccc1C(=O)N1C[C@@H]2COC[C@]2(CN(C)C)C1 | -143% |
| CC(C)[C@H]1CN(c2ccncc2)C[C@@H]1NS(=O)(=O)N(C)C | 4.56% |
| Cc1noc(C)c1-c1cncc(C2CCCN2Cc2cn(C)cn2)n1 (configuration not stated) | -20.4% |
| CN(CC1CC1)C(=O)CN(Cc1cccc(O)c1)C1CCC(O)CC1 (configuration not stated) | -1.21% |
| CC1CC(=O)c2cc(C(=O)N3CCc4ccccc4C3)c(=O)[nH]c2C1 (configuration not stated) | -4.65% |
| CNC(=O)CN1CCOCC12CCN(C(=O)c1ccc(C)cc1)CC2 | -87.6% |
| CCN(CC)S(=O)(=O)c1ccc(CCC(=O)NCc2cc(C)on2)cc1 | -3.09% |
| CC(C)c1cnc(CN(C)C2CCN(CCc3ccccn3)C2)o1 (configuration not stated) | 2.37% |
| CN1C(=O)C2(CCN(S(C)(=O)=O)CC2)c2cc(F)ccc21 | -106% |
| CC(=O)N1CCOC(c2c(C(=O)NCCN(C)C)sc3ccccc23)C1 (configuration not stated) | -1.19% |
| N#Cc1cccnc1N1CCC(OCCc2ccccc2)CC1 | -11% |
| O=C(NCc1cnn(-c2ccc(F)cc2F)c1)C1CCCO1 (configuration not stated) | 8.69% |
| CC(C)(C)c1nc(CC(=O)Nc2cnccc2O)cs1 | 9.09% |
| Cc1cc(C(=O)N2CC[C@@H](O)[C@@H]2Cc2ccccc2)no1 | -1.36% |
